In publication PMC12461553 (RSC Advances, 2025):

Columns and labels:
MDA-MB-231 cells [1] = test: Cell cycle analysis; type: cell-based, human; conditions: MDA-MB-231, 4 μM
Procedure, shortened: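 Cells were treated with test compound at 0.5, 1, 2 and 4 μM beside untreated controls. They were stained with propidium iodide and analysed by flow cytometry to give the percentages of cells in G1, S and G2/M phases.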

MCF-7 cells [2] = test: Annexin V-FITC/PI apoptosis assay, MCF-7; type: cell-based, human
Procedure, shortened: (§1)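 Cells were seeded at 1 × 10^5 per well and allowed to adhere 24 h, then treated 24 h with test compound (2, 4, 6 μM) alongside untreated controls. They were harvested, washed in PBS and stained with annexin V-FITC plus PI in binding buffer, 20 min, dark, room temperature. Flow cytometry gave percentages of viable, early apoptotic, late apoptotic and necrotic cells.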

BEAS-2B lung cells = test: SRB cytotoxicity assay, BEAS-2B normal cells; type: cell-based; conditions: Homo sapiens, read-out: IC50 value, BEAS-2B lung cells
Procedure, shortened: (§2)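 Dose–response SRB assay: cells at 3000 per well were attached 24 h, then treated 48 h with test compound at 0.39–25 μM. They were TCA-fixed and stained with 0.057% SRB. Bound dye was dissolved in Tris base pH 10.5 and read at 510 nm. IC50 was fitted by non-linear regression.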

MDA-MB-231 cells [3] = test: 3D spheroid; type: cell-based, human; conditions: 8 days; for Sphere formation: MDA-MB-231, methylcellulose
Procedure, shortened: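 Single-cell suspensions in 1.5% methylcellulose/DMEM with 20% FBS were seeded at 1 × 10^5 cells per well over a 1% agarose–DMEM base for non-adherent growth. Cells were treated with test compound (0.5, 1, 2 μM) or doxorubicin and incubated 8 days. Spheres (≥20 cells) were imaged by fluorescence microscopy and counted per microscopic field.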

4T1 cells [4] = test: Annexin V-FITC/PI apoptosis assay, 4T1; type: cell-based, murine
Procedure, shortened: as §1

[5] = tested on: BCL-2 and Survivin expression in MDA-MB-231 cells; test: Gene expression analysis by RT-qPCR; type: cell-based, human
Procedure, shortened: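 Cells were treated 48 h with varying test compound concentrations, then total RNA was extracted and checked spectrophotometrically. 2 μg RNA was reverse-transcribed to cDNA. BCL2 and Survivin transcripts were measured by RT-qPCR and quantified by the 2−ΔΔCt method against β2-microglobulin as reference gene.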

HEK-293 kidney cells = test: SRB cytotoxicity assay, HEK-293 normal cells; type: cell-based; conditions: Homo sapiens, HEK293, read-out: IC50 value, HEK-293 kidney cells
Procedure, shortened: as §2

MCF-7 cells [6] = test: Cell cycle analysis; type: cell-based, human; conditions: MCF-7, 6 μM
Procedure, shortened: (§3)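 Cells were seeded at 1 × 10^5 per well and attached 24 h, then exposed to test compound for 24 h. Doxorubicin (0.5 μM) and untreated controls were run alongside. Cells were harvested, washed with PBS and stained with PI/RNase solution for DNA content. Flow cytometry gave G1, S and G2/M fractions from fluorescence intensity using predefined gates.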

4T1 cells [7] = test: Cell cycle analysis; type: cell-based, murine; conditions: 4T1, 6 μM
Procedure, shortened: as §3

MDA-MB-231 cells [8] = test: SRB cytotoxicity assay, MDA-MB-231; type: cell-based, human
4T1 cells [9] = test: SRB cytotoxicity assay, 4T1; type: cell-based, murine; conditions: for cytotoxicity at 25 µM: read-out: Average cell death (%) 4T1
Procedure, shortened: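 Single-dose screen: cells in DMEM/10% FBS at 37 °C, 5% CO2, seeded at 3000 per well, attached 24 h, then exposed to test compound at 25 μM final for 48 h. Fixed in cold 10% TCA, 1 h, 4 °C; stained 0.057% SRB, 30 min, dark, room temperature; rinsed with 1% acetic acid; dye solubilised in Tris base pH 10.5; absorbance 510 nm; percent cell death.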

MCF-7 cells [10] = test: SRB cytotoxicity assay, MCF-7; type: cell-based, human
[11] = Homo sapiens, MDA-MB-231, 48 h, read-out: Average cell death (%) MDA-MB-231
[12] = Homo sapiens, MCF7, 48 h, read-out: Average cell death (%) MCF-7

## Cc1ccc(C(=O)c2c(-c3ccccc3)n(Cc3ccccc3)c(=O)c3c2c2ccccc2n3C)cc1 [9c, 2-Benzyl-9-methyl-4-(4-methylbenzoyl)-3-phenyl-2,9-dihydro-1H-pyrido[3,4-b]indol-1-one]
MDA-MB-231 cells [1]
  G1 phase population: 46.9%
  G2/M population: 41.9%
MCF-7 cells [2]; MCF-7, 2 μM
  Early apoptosis: 7.2%
  Total apoptotic population (early + late): 11.3%
MCF-7 cells [2]; MCF-7, 4 μM
  Early apoptosis: 8.05%
  Total apoptotic population (early + late): 14.1%
MCF-7 cells [2]; MCF-7, 6 μM
  Early apoptosis: 9.9%
  Total apoptotic population (early + late): 16.5%
BEAS-2B lung cells
  IC50: 7.18 ± 0.32 µM
MDA-MB-231 cells [3]; MDA-MB-231, 0.5, 1, and 2 μM
  Number of spheres: reduced the number of spheres in a dose-dependent manner
MDA-MB-231 cells [3]
  Sphere formation: completely abrogated sphere formation
4T1 cells [4]; 4T1, 2 μM
  Early apoptosis: 13.5%
  Total apoptosis: 16.5%
4T1 cells [4]; 4T1, 4 μM
  Early apoptosis: 19.2%
  Total apoptosis: 23.5%
4T1 cells [4]; 4T1, 6 μM
  Early apoptosis: 22%
  Total apoptosis: 27.2%
[5]
  Expression of BCL-2: significantly downregulated
  Expression of Survivin: significantly downregulated
HEK-293 kidney cells
  IC50: 7.96 ± 0.04 µM
MCF-7 cells [6]
  G1 phase population: 85.6%
4T1 cells [7]
  G1 phase population: 50.1%
  G2/M population: 41.1%
MDA-MB-231 cells [8]; [11]
  cytotoxicity at 25 µM: 94.7 ± 1.1%
MDA-MB-231 cells [8]; Homo sapiens, MDA-MB-231, 48 h, read-out: IC50 value, MDA-MB-231
  IC50: 0.77 ± 0.03 µM
MDA-MB-231 cells [8]; MDA-MB-231 over normal HEK-293 kidney and BEAS-2B lung cells
  Selectivity for MDA-MB-231 breast cancer cells: ~10 fold
4T1 cells [9]; Mus musculus, 4T1, 48 h
  cytotoxicity at 25 µM: 72.34 ± 0.04%
4T1 cells [9]; Mus musculus, 4T1, 48 h, read-out: IC50 value, 4T1
  IC50: 3.71 ± 0.39 µM
4T1 cells [9]; at 25 μM, 48 h, SRB assay
  Average cell death (%) 4T1: 72.34 ±4.04%
MCF-7 cells [10]; [12]
  cytotoxicity at 25 µM: 75.14 ± 0.02%
MCF-7 cells [10]; Homo sapiens, MCF7, 48 h, read-out: IC50 value, MCF-7
  IC50: 4.34 ± 0.31 µM
MCF-7 cells [10]; at 25 μM, 48 h, SRB assay
  Average cell death (%) MCF-7: 75.14 ±4.02%

## Cn1c2ccccc2c2c(C(=O)c3ccc(F)cc3)c(-c3ccccc3)n(Cc3ccccc3)c(=O)c21 [9e, 2-Benzyl-4-(4-fluorobenzoyl)-9-methyl-3-phenyl-2,9-dihydro-1H-pyrido[3,4-b]indol-1-one]
MDA-MB-231 cells [8]; [11]
  cytotoxicity at 25 µM: 7.54 ± 0.71%
4T1 cells [9]; Mus musculus, 4T1, 48 h
  cytotoxicity at 25 µM: 32.2 ± 4.11%
MCF-7 cells [10]; [12]
  cytotoxicity at 25 µM: 2 ± 0.52%

## Cn1c2ccccc2c2c(C(=O)c3ccccc3)c(-c3ccccc3)n(CCc3ccccc3)c(=O)c21 [10a, 4-Benzoyl-9-methyl-2-phenethyl-3-phenyl-2,9-dihydro-1H-pyrido[3,4-b]indol-1-one]
MDA-MB-231 cells [8]; [11]
  cytotoxicity at 25 µM: 3.66 ± 0.31%
4T1 cells [9]; Mus musculus, 4T1, 48 h
  cytotoxicity at 25 µM: 46.6 ± 2.18%
MCF-7 cells [10]; [12]
  cytotoxicity at 25 µM: 1.67 ± 0.3%

## COc1ccc(C(=O)c2c(-c3ccccc3)n(CCc3ccccc3)c(=O)c3c2c2ccccc2n3C)cc1 [10b, 4-(4-Methoxybenzoyl)-9-methyl-2-phenethyl-3-phenyl-2,9-dihydro-1H-pyrido[3,4-b]indol-1-one]
MDA-MB-231 cells [8]; [11]
  cytotoxicity at 25 µM: 2.64 ± 0.7%
4T1 cells [9]; Mus musculus, 4T1, 48 h
  cytotoxicity at 25 µM: 49.9 ± 3.23%
MCF-7 cells [10]; [12]
  cytotoxicity at 25 µM: 10.1 ± 2.2%

## Cc1ccc(C(=O)c2c(-c3ccccc3)n(CCc3ccccc3)c(=O)c3c2c2ccccc2n3C)cc1 [10c, 9-Methyl-4-(4-methylbenzoyl)-2-phenethyl-3-phenyl-2,9-dihydro-1H-pyrido[3,4-b]indol-1-one]
MDA-MB-231 cells [8]; [11]
  cytotoxicity at 25 µM: 15.6 ± 1.15%
4T1 cells [9]; Mus musculus, 4T1, 48 h
  cytotoxicity at 25 µM: 60.5 ± 3.07%
MCF-7 cells [10]; [12]
  cytotoxicity at 25 µM: 26.2 ± 4.15%

## Cn1c2ccccc2c2c(C(=O)c3ccc(C(F)(F)F)cc3)c(-c3ccccc3)n(CCc3ccccc3)c(=O)c21 [10d, 9-Methyl-2-phenethyl-3-phenyl-4-(4-(trifluoromethyl)benzoyl)-2,9-dihydro-1H-pyrido[3,4-b]indol-1-one]
MDA-MB-231 cells [8]; [11]
  cytotoxicity at 25 µM: 11.5 ± 0.95%
4T1 cells [9]; Mus musculus, 4T1, 48 h
  cytotoxicity at 25 µM: 22 ± 2.05%
MCF-7 cells [10]; [12]
  cytotoxicity at 25 µM: 9.32 ± 1%

## Cn1c2ccccc2c2c(C(=O)c3ccc(F)cc3)c(-c3ccccc3)n(CCc3ccccc3)c(=O)c21 [10e, 4-(4-Fluorobenzoyl)-9-methyl-2-phenethyl-3-phenyl-2,9-dihydro-1H-pyrido[3,4-b]indol-1-one]
MDA-MB-231 cells [8]; [11]
  cytotoxicity at 25 µM: 4 ± 0.41%
4T1 cells [9]; Mus musculus, 4T1, 48 h
  cytotoxicity at 25 µM: 13.5 ± 1.16%
MCF-7 cells [10]; [12]
  cytotoxicity at 25 µM: 8.92 ± 0.8%

## COc1cccc2c1C(=O)c1c(O)c3c(c(O)c1C2=O)C[C@@](O)(C(=O)CO)C[C@@H]3O[C@H]1C[C@H](N)[C@H](O)[C@H](C)O1 [Doxorubicin, reference compound]
MDA-MB-231 cells [3]
  Sphere formation: completely abrogated sphere formation
[5]
  Expression of BCL-2: markedly reduced
  Expression of Survivin: markedly reduced
MDA-MB-231 cells [8]; [11]
  cytotoxicity at 5 µM: 80 ± 3.3%
MCF-7 cells [10]; [12]
  cytotoxicity at 5 µM: 85 ± 5.3%
